# Data as given in ChEMBL document CHEMBL1641494, “Modulation of PPAR subtype selectivity. Part 2: Transforming PPARα/γ dual agonist into α selective PPAR agonist through bioisosteric modification” (Bioorg Med Chem Lett, 2011).
# Activity calls are given as the source filed them. The calls are words filed in the database; no cut-off is given here.
# How the values were obtained:
# [1] = molecular target: T1, Peroxisome proliferator-activated receptor alpha (Homo sapiens) (UniProt Q07869); assay: Agonist activity at human PPARalpha in human HepG2 cells co-transfected with PPRE3-TK-luc assessed as induction of transactivation activity at 10 uM by luciferase reporter gene assay relative to control; type: functional, cell-based
# T1 sequence (whole entry): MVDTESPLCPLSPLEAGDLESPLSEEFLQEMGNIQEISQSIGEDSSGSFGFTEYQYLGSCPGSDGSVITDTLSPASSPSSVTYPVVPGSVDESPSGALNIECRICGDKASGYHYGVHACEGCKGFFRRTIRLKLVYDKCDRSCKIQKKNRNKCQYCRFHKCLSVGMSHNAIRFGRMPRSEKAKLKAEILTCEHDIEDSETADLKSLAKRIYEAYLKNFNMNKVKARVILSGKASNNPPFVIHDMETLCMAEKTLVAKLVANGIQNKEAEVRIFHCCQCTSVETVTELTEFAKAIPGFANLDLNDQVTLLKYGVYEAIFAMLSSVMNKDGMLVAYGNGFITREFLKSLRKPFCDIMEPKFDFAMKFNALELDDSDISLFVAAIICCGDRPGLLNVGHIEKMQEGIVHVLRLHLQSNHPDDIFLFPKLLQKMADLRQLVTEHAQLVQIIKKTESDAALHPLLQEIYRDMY
# Summary of the method: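 HepG2 cells were transfected with pSG5 vector carrying human PPARα cDNA and co-transfected with PPRE3-TK-luc. Firefly luciferase was read and normalised to β-galactosidase activity measured in an ELISA reader. Compound was tested at 10 µM. Results are expressed as fold induction versus vehicle (1% DMSO).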
# [2] = tested on: Rattus norvegicus; assay: Antihyperlipidemic activity in Sprague-Dawley rat assessed as reduction of serum total cholesterol level at 3 mg/kg, po qd for 14 days relative to control; type: functional; set-up: scale not given: the % may be the effect or the level left
# Summary of the method: (§1)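 Male Sprague–Dawley rats were fed a high-cholesterol diet for 15 days, then given vehicle or compound by oral gavage once daily for 14 days. Serum TG, total cholesterol, LDL-C and HDL-C were measured. Results are expressed as % change versus vehicle (n = 9).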
# [3] = Cmax in Wistar rat at 30 mg/kg, po; type: ADME, organism-based; set-up: dose 30 mg/kg, route oral; conditions: in vivo
# Summary of the method: (§2)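 Single oral dose of 30 mpk to fasted male Wistar rats (n = 6). Plasma concentrations were measured by LC–MS, and Tmax, Cmax, T1/2 and AUC(0–∞) were derived. Values are given as mean ± SD.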
# [4] = tested on: Mus musculus; assay: Antihyperglycemic activity in db/db mouse assessed as reduction of serum glucose level at 3 mg/kg, po qd for 7 days relative to control; type: functional; set-up: scale not given: the % may be the effect or the level left
# Summary of the method: (§3)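 Male db/db mice aged 6–8 weeks were dosed orally once daily for 7 days. Serum triglycerides and glucose were then measured. Results are expressed as % change versus vehicle-treated controls (n = 6).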
# [5] = tested on: Rattus norvegicus; assay: Antihyperlipidemic activity in Sprague-Dawley rat assessed as reduction of serum LDL-cholesterol level at 3 mg/kg, po qd for 14 days relative to control; type: functional; set-up: scale not given: the % may be the effect or the level left; summary of the method: as §1
# [6] = tested on: Rattus norvegicus; assay: Antihyperlipidemic activity in Sprague-Dawley rat assessed as increase of serum HDL-cholesterol level at 3 mg/kg, po qd for 14 days relative to control; type: functional; summary of the method: as §1
# [7] = tested on: Mus musculus; assay: Antihyperlipidemic activity in db/db mouse assessed as reduction of serum triglycerides level at 3 mg/kg, po qd for 7 days relative to control; type: functional; set-up: scale not given: the % may be the effect or the level left; summary of the method: as §3
# [8] = Half life in Wistar rat at 30 mg/kg, po; type: ADME, organism-based; set-up: dose 30 mg/kg, route oral; conditions: in vivo; summary of the method: as §2
# [9] = AUC (0 to infinity) in Wistar rat at 30 mg/kg, po; type: ADME, organism-based; set-up: time infinity, dose 30 mg/kg, route oral; conditions: plasma; summary of the method: as §2
# [10] = Tmax in Wistar rat at 30 mg/kg, po; type: ADME, organism-based; set-up: dose 30 mg/kg, route oral; conditions: in vivo; summary of the method: as §2
# [11] = tested on: Rattus norvegicus; assay: Antihyperlipidemic activity in Sprague-Dawley rat assessed as reduction of serum triglycerides level at 3 mg/kg, po qd for 14 days relative to control; type: functional; set-up: scale not given: the % may be the effect or the level left; summary of the method: as §1
# [12] = tested on: Rattus norvegicus; assay: Antihyperlipidemic activity in Sprague-Dawley rat assessed as reduction of serum total cholesterol level at 30 mg/kg, po qd for 14 days relative to control; type: functional; set-up: scale not given: the % may be the effect or the level left; summary of the method: as §1
# [13] = tested on: Mus musculus; assay: Antihyperlipidemic activity in db/db mouse assessed as reduction of serum triglycerides level at 30 mg/kg, po qd for 7 days relative to control; type: functional; set-up: scale not given: the % may be the effect or the level left; summary of the method: as §3
# [14] = tested on: Mus musculus; assay: Antihyperglycemic activity in db/db mouse assessed as reduction of serum glucose level at 30 mg/kg, po qd for 7 days relative to control; type: functional; set-up: scale not given: the % may be the effect or the level left; summary of the method: as §3
# [15] = tested on: Rattus norvegicus; assay: Antihyperlipidemic activity in Sprague-Dawley rat assessed as increase of serum HDL-cholesterol level at 30 mg/kg, po qd for 14 days relative to control; type: functional; summary of the method: as §1
# [16] = tested on: Rattus norvegicus; assay: Antihyperlipidemic activity in Sprague-Dawley rat assessed as reduction of serum LDL-cholesterol level at 30 mg/kg, po qd for 14 days relative to control; type: functional; set-up: scale not given: the % may be the effect or the level left; summary of the method: as §1
# [17] = tested on: Rattus norvegicus; assay: Antihyperlipidemic activity in Sprague-Dawley rat assessed as reduction of serum triglycerides level at 30 mg/kg, po qd for 14 days relative to control; type: functional; set-up: scale not given: the % may be the effect or the level left; summary of the method: as §1
smiles,measurement,setting,value
C/C(=N\OCCOc1ccc(C[C@H]2CO[C@@](C)(C(=O)O)OC2)cc1)c1ccc2c(c1)CCCC2,fold change (FC),[1],1.63
C/C(=N\OCCOc1ccc(C[C@H]2CO[C@@](C)(C(=O)O)OC2)cc1)c1ccc(OC(F)(F)F)cc1,fold change (FC),[1],3.48
C/C(=N\OCCOc1ccc(C[C@H]2CO[C@@](C)(C(=O)O)OC2)cc1)c1ccccc1,fold change (FC),[1],10.8
C/C(=N\OCCOc1ccc(C[C@H]2CO[C@@](C)(C(=O)O)OC2)cc1)c1ccc(C(F)(F)F)cc1,fold change (FC),[1],5.79
C/C(=N\OCCOc1ccc(C[C@H]2CO[C@@](C)(C(=O)O)OC2)cc1)c1cccnc1,fold change (FC),[1],2.36
C/C(=N\OCCOc1ccc(C[C@H]2CO[C@@](C)(C(=O)O)OC2)cc1)c1ccc(S(C)(=O)=O)cc1,fold change (FC),[1],1.37
Cc1ccc(-c2nc(COc3ccc(C[C@H]4CO[C@@](C)(C(=O)O)OC4)cc3)c(C)o2)cc1,fold change (FC),[1],14.7
C/C(=N\OCCOc1ccc(C[C@H]2CO[C@@](C)(C(=O)O)OC2)cc1)c1ccc(C)cc1,fold change (FC),[1],10.8
COc1ccc(/C(C)=N/OCCOc2ccc(C[C@H]3CO[C@@](C)(C(=O)O)OC3)cc2)cc1,Activity,[2],-56%
same,Cmax,[3],120 ng/mL
same,Activity,[4],-45%
same,Activity,[5],-68%
same,Activity,[6],68%
same,Activity,[7],-53%
same,half-life,[8],838 min
same,AUC(0-inf),[9],1420 ng·h/mL
same,fold change (FC),[1],15
same,Tmax,[10],36.6 min
same,Activity,[11],-54%
C/C(=N\OCCOc1ccc(C[C@H]2CO[C@@](C)(C(=O)O)OC2)cc1)c1ccc(F)cc1,fold change (FC),[1],10.5
C/C(=N\OCCOc1ccc(C[C@H]2CO[C@@](C)(C(=O)O)OC2)cc1)c1ccc2ccccc2c1,fold change (FC),[1],1.76
COc1ccc(/C(C)=N/OCCOc2ccc(C[C@H]3CO[C@@](C)(C(=O)O)OC3)cc2)cc1OC,fold change (FC),[1],3.61
Cc1ccc(-c2nc(CCCC[C@H]3CO[C@@](C)(C(=O)O)OC3)c(C)o2)cc1,Activity,[12],-49%
same,Activity,[13],-54%
same,Activity,[14],-43%
same,Activity,[15],62%
same,half-life,[8],119 min
same,fold change (FC),[1],12.7
same,Activity,[16],-58%
same,Activity,[17],-51%
same,Tmax,[10],39 min
CN(CCOc1ccc(CC2SC(=O)NC2=O)cc1)c1ccccn1 (configuration not stated),fold change (FC),[1],inactive
